Measured values as given in ChEMBL document CHEMBL1153804, “Optimization of a series of quinazolinone-derived antagonists of CXCR3” (Bioorg Med Chem Lett, 2009).

Tests used:
[1] = Oral bioavailability in cynomolgus monkey at 5 mg/kg; assay type: ADME, organism-based, Macaca fascicularis; settings: in vivo
[2] = Volume of distribution at steady state in mouse at 0.5 mg/kg, iv; assay type: ADME, organism-based; design: dose 0.5 mg/kg, route intravenous; settings: in vivo, read-out: Vdss
Blood = assay: Drug level in bleomycin-induced mouse blood at 10 mg/mL, sc; assay type: ADME, tissue-based
[3] = molecular target: T1, C-X-C chemokine receptor type 3 (Canis lupus familiaris, UniProt Q5KSK8); assay: Displacement of [125I]-IP10 from dog CXCR3 expressed in human PBMC after 2 hrs in RPMI buffer by scintillation counting
T1 sequence (Q5KSK8 whole entry): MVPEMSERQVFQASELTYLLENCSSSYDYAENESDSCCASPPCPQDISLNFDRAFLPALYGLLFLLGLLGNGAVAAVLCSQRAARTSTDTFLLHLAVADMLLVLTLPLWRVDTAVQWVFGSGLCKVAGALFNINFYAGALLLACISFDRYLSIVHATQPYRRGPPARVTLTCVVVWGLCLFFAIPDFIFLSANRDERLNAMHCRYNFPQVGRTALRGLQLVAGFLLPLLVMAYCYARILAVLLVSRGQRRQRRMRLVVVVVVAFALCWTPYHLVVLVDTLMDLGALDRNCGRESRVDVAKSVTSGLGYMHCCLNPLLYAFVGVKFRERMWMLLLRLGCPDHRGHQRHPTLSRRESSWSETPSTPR
Procedure, shortened: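 PBMC bearing CXCR3 were co-incubated with antagonist and recombinant human [125I]-IP10 for 2 h at room temperature in RPMI-1640 (no phenol red) with 0.5% BSA. Cells were harvested onto filter plates and bound radioactivity was counted by scintillation. IC50 values are means of three experiments.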

Cytochrome P450 1A2 = molecular target: T2, Cytochrome P450 1A2 (Homo sapiens, UniProt P05177); assay: Inhibition of CYP1A2; assay type: ADME
T2 sequence (P05177 whole entry): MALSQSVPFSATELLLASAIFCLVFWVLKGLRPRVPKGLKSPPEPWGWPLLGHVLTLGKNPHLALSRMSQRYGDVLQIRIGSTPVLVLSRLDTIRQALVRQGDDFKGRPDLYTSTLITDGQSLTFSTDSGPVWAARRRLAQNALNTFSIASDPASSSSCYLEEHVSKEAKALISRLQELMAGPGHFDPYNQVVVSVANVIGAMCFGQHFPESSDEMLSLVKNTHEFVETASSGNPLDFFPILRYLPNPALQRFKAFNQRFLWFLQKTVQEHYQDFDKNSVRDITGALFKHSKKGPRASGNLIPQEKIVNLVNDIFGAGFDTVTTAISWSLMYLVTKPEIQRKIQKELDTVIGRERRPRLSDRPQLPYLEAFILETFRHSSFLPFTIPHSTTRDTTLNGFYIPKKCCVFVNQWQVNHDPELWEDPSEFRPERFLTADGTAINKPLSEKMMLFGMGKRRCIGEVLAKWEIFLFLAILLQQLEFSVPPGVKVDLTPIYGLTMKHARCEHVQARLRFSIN

[4] = Clearance in cynomolgus monkey at 1 mg/kg, iv; assay type: ADME, organism-based, Macaca fascicularis; design: dose 1 mg/kg, route intravenous; settings: in vivo

Structure (SMILES): CCS(=O)(=O)CCN(C(=O)Cc1ccc(F)c(C(F)(F)F)c1)[C@H](C)c1nc2ncccc2c(=O)n1-c1ccc(OCC(F)(F)F)cc1
- bioavailability [1]: 14%
- Vd [2]: 0.8 L/kg
- Drug uptake (Blood): 35 ng/mL
- IC50 [3]: 5 nM
- Activity (Cytochrome P450 1A2): Active
- clearance [4]: 14.5 mL/min/kg
